bCat nuc transl = modulators of beta-catenin nuclear translocation, primary screen, imaging, HeLa cells, immunofluorescence, high-content. nuclear translocation activity, % at 5 µM. 190,000 tested, 0.3% active;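 active means nuclear translocation activity above 50% at 5 µM, with a well cell count of 50 or more; inconclusive means wells under 50 cells across six images, flagged as toxic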;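 further: per-cell ratio of nuclear to cytoplasmic median beta-catenin stain intensity; plate controls were DMSO negative control for no effect and GSK-3 inhibitor IX positive control for full effect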
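Test system: human HeLa cells, native beta-catenin. Compound dosing: 5 µM primary single dose, 0.1% DMSO, 0.02–20 µM confirmation series. Incubation: compound exposure 24 h at 37°C. Detection: beta-catenin immunostaining with DAPI counterstain, 20x imaging, 6 fields/well. Read-out basis: Nuclear/cytoplasmic beta-catenin signal ratio, % activation.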
Ins promoter up = insulin promoter activators in MIN6 cells, imaging, high-content screening, mouse beta cells | MIN6 insulin promoter-GFP reporter; hits give high values | z-score at 5 µM | 190,000 tested, 0.3% active | AID 1625, 2009;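 active means z-score above 3 at 5 µM with at least 500 cells counted in the well; inconclusive means wells under 500 cells, flagged as cytotoxic or low count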
Autophagy HCS = autophagy modulators in MEF cells, primary screen, imaging, high-content, MEF GFP-LC3; calls only at 10 µM (by protocol); AID 463193, 2010; 190,000 tested, 0.98% active; MEF GFP-LC3 puncta imaging; test concentration mostly 10 µM;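 active means percentage of spot-positive cells more than 3 SD above its plate mean, without a fluorescence outlier flag or 80% toxicity; inconclusive means no clear call, values can overlap the other calls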;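 further: spot-positive cell cutoff set from DMSO-treated cells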
Wee1 degr inh = Wee1 degradation inhibitors, primary screen, cell-based, HeLa, Wee1K328M-luciferase, luminescence; AID 1321, 2008; HeLa Luc-Wee1K328M stability; 100% = proteasome inhibitor MG132 effect; reporter increase, % at 5 µM; 220,000 tested, 1.2% active;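 active means activation above the mean of all tested compounds plus 3 SD, set per screening run, cut at about 8.8% in these data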;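 further: cells exposed to compound for 20 h before luminescence read; 0% = DMSO alone and 100% = MG132 at 30 µM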
Target sequence (P30291 whole entry K328M): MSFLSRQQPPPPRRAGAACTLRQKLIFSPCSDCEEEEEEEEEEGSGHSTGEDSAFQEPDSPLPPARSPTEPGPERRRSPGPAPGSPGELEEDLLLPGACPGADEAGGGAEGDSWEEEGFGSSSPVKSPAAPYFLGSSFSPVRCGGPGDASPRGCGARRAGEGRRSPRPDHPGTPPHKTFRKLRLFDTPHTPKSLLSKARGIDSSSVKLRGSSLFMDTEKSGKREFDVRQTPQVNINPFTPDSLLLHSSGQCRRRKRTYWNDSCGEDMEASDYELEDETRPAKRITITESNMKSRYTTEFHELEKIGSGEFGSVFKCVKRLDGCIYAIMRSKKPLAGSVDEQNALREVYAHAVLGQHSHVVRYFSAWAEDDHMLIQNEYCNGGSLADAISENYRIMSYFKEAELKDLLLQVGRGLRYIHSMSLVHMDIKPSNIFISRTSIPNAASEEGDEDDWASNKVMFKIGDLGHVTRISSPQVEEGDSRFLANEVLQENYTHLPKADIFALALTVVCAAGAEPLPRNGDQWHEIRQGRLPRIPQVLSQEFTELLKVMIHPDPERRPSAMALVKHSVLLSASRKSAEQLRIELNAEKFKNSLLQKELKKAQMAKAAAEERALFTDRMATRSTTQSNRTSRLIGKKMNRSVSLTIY
MT stabilize HCS = microtubule stabilizers in HeLa cells, primary screen, imaging, high-content imaging | % tubulin-high responders, % at 10 µM | HeLa tubulin immunostaining HCS, 24 h; share of cells brighter than vehicle mean+2SD | 200,000 tested, 0.83% active;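 active means plate Z-score above 3 for both tubulin-high and condensed-nucleus cell shares, with cell loss under 80%, at 10 µM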;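 further: anti alpha tubulin signal scored within the nucleus-defined area of each cell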
An asterisk follows results filed as active; i = inactive; u = inconclusive; x = no result shown; + = active, no number. In the library only some 2.9% were active in any assay of this set; here they are far more common.

SMILES	bCat nuc transl	Ins promoter up	Autophagy HCS	Wee1 degr inh	MT stabilize HCS
COc1ccc2nc(SCC(=O)N3CC(=O)Nc4ccccc43)c(C#N)cc2c1	x	-0.21	i	0	27*
CCOc1ccc(CN2CCN(CC(O)Cn3c4ccccc4c4ccccc43)CC2)cc1 (stereo not given)	0	-1	+	5	4
CCOCCN1CCN(C(=O)CN2CCCC2=O)CC1	0	0.34	i	-2	3
CC(=O)Nc1cc(C(=O)O)ccc1S(=O)(=O)c1ccc(C)cc1	-3	0.18	i	9.2*	5
CCc1ccccc1S(=O)(=O)Cc1ccc(C(=O)N2CCN(c3ccccc3OC)CC2)o1	x	0.57	+	0	2
OCCC1CN(C/C(Cl)=C/c2ccccc2)CCN1C1CCCC1 (stereo not given)	-2	-0.47	+	0	4
COCCn1c(SC(C)C(=O)Nc2ccc(Cl)cn2)nnc1-c1ccncc1 (stereo not given)	0	-0.31	i	1	2
Cc1ccc(C(=O)NCCN2C3=NC[C@@H](Cc4ccccc4)N3C[C@H]2Cc2ccc(O)cc2)cc1Br	-3	-1.5	i	2	7
O=C(N/N=C/c1ccc(-c2ccccc2Cl)o1)c1ccccc1	x	-0.2	i	3	32*
COc1ccccc1CC(=O)NC1CC(C)(C)NC(C)(C)C1	-1	3.6*	i	1	3
CCN(CC)c1ccc(C(=O)n2cnc3ccccc32)cc1	6	-1.1	i	0	22*
COc1ccccc1C(=O)N1CCN(c2cccc(C(F)(F)F)c2)CC1	88*	-0.29	i	3	35*
Cc1cccc(NC(=S)N2CCN(c3cc(C)ccc3C)CC2)c1	2	-0.17	i	-3	4
O=c1c2ccc([N+](=O)[O-])c3cccc(c32)c2nc3ccccc3n12	0	0.31	+	-4	46
CN(CC(=O)Nc1ccccc1C(F)(F)F)C(=O)COc1ncnc2ccccc12	2	-1.1	i	0	4
C=CCOc1ccc2nc(NC(=O)OC)[nH]c2c1	109*	-1.7	+	2	38*
COc1ccc(CCNC(=O)CCN2C(=O)COc3ccc(C)cc32)cc1OC	x	x	i	1	1
CCOc1ccc(C(=O)N2CCN=C2SC)cc1OCC	-5	0.37	+	-2	2
O=C(CSc1nnc(-c2ccncc2)n1Cc1ccco1)Nc1nc(-c2ccccc2)cs1	-2	-0.38	+	3	7
CCC(=O)Nc1sc2c(c1C#N)CCC2	-2	-0.1	i	-1	1
CC(CCc1ccccc1)NCC(O)COc1ccccc1 (stereo not given)	-1	2	i	0	11
CC(C)C(C)(C#N)NC(=O)CSc1nc2scc(-c3ccc(F)cc3)c2c(=O)n1Cc1ccccc1 (stereo not given)	1	-0.17	i	4	2
Cc1ccc(Cn2c(O)c(N=O)c3ccccc32)cc1	0	-0.15	i	6	3
O=C(Nc1ccnc(-c2ccncc2)n1)c1ccc(Cl)cc1	-1	0.48	i	-2	5
O=[N+]([O-])/C(C(Cl)=C(Cl)Cl)=C(/NC1CC1)Sc1ccccc1	1	0.41	i	0	2
SMILES	bCat nuc transl	Ins promoter up	Autophagy HCS	Wee1 degr inh	MT stabilize HCS
COc1cc(C(=O)NC(CCSC)C(=O)OCc2cc([N+](=O)[O-])cc3c2OCOC3)cc(OC)c1OC (stereo not given)	-1	0.54	i	9.6*	5
CC(=O)c1cccc(NC(=O)C2CC(=O)N(CCc3ccccc3)C2)c1 (stereo not given)	-1	0.99	i	-3	2
COC(=O)C1=C2SCC(=O)N2C(N)=C(C#N)C1	-3	1.4	x	12*	x
Nc1c(C(=O)C2CC2)sc2nc(-c3cccs3)cc(C(F)(F)F)c12	-6	x	u	-1	2
O=C(NCCCN1CCOCC1)C1Cc2c(ccc3ccccc23)O1 (stereo not given)	2	0.7	i	1	2
O=C(Cc1ccccc1)Nc1ccc2oc(=O)ccc2c1	1	-0.12	i	-1	1
O=C(OCCN1C(=O)c2cccc3c(N4CCOCC4)ccc(c23)C1=O)c1cccc(Cl)c1	56*	1.5	+	5	16*
COc1ccccc1NC(=S)N(Cc1ccco1)Cc1cc2cc(C)ccc2[nH]c1=O	0	0.83	i	1	33*
CCSc1nc(=S)n(Cc2ccccc2)c(C)c1C(C)=O	-1	-0.81	i	-4	2
O=C1/C(=C/c2c[nH]c3ccccc23)CCC/C1=C\c1c[nH]c2ccccc12	23	4.6*	i	0	6
COc1ccc(C(=O)c2sc3nc(C)cc(-c4cccs4)c3c2N)cc1OC	-1	2.5	+	-2	1
Cc1nn(-c2ccccc2)c(N)c1N=Nc1cccnc1	-2	-0.87	i	3	2
O=C(/C=C/c1cccs1)Nc1ccc(Br)cn1	166*	1	i	4	7
O=C(/C=C/c1ccccc1[N+](=O)[O-])c1ccccc1Br	0	0.35	i	-2	29*
CCCc1nc(SCC(=O)Nc2cc(C)on2)c2ccccc2n1	-2	-0.31	i	3	3
CCN(CC)C(=O)Cn1c(=O)c2ccccc2n2c(=S)sc(-c3cccc(C)c3)c12	-4	1.4	+	-1	9
NC1=NC(=O)C2(COC(c3cccnc3)OC2)S1 (stereo not given)	0	1.2	i	-3	4
CC(=O)c1cnc2ncnn2c1C	-2	1.4	i	0	2
COc1ccc(NC(=O)c2csc3c2CCCCC3)c(OC)c1	-1	0.05	i	-1	3
COc1ccc(CN=Cc2[nH]c3ccc(Br)c(Cl)c3c2O)cc1	2	x	i	-4	2
NC(=O)c1ccc(NC(=O)COC(=O)C2CC(=O)N(Cc3ccccc3)C2)cc1 (stereo not given)	1	0.19	i	-3	5
CCCC(=O)NC(Nc1c(C)n(C)n(-c2ccccc2)c1=O)C(Cl)(Cl)Cl (stereo not given)	-1	0.64	i	2	1
O=C(CC(Nc1ccc(F)cc1)C(=O)OCC(=O)c1cccs1)c1ccccc1 (stereo not given)	-2	-0.48	i	-2	4
COC(=O)CC1C(=O)NCCN1C(=O)CSc1nc2ccccc2c(=O)n1CC(C)C (stereo not given)	0	-1.9	i	2	3
Cc1ccc(C)c(S(=O)(=O)N2CCN(Cc3ccc(O)c4ncccc34)CC2)c1	-4	-1.9	i	9.3*	5
Cc1cc(C)c(C)c(C(=O)CSc2nnc(-c3ccc4[nH]c(C)c(C)c4c3)o2)c1C	-2	-0.93	+	3	5
CCOC(=O)N1CCN(C(=O)c2oc3ccc(S(=O)(=O)N4CC(C)CC(C)C4)cc3c2C)CC1 (stereo not given)	0	-0.79	i	0	3
CC(=O)Nc1ccc(S(=O)(=O)NNC(=O)c2cccc(Cl)c2)cc1	-6	0.41	i	3	3
CC(C)CNC(=O)Cn1c(=O)c2c(ncn2CC(C)C)n(Cc2ccccc2)c1=O	0	-0.12	+	2	4

Screening data (PubChem BioAssay)
